Data published in ChEMBL document CHEMBL1142136, “Contribution of target gene mutations and efflux to decreased susceptibility of Salmonella enterica serovar typhimurium to fluoroquinolones and other antimicrobials” (2007).
Values after ≈ are worked out from the molar mass of the structure shown.

Assays:
Format in all cases: functional, Salmonella enterica subsp. enterica serovar Typhimurium
[1] = system: Salmonella typhimurium; assay: Antimicrobial activity against Salmonella enterica serovar Typhimurium CHS38 acrAB::Kan with GyrA D87G mutation
Procedure, shortened: (§1)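 MICs measured by broth microdilution on the Sensititre automated system and interpreted by CLSI broth microdilution standards. Ciprofloxacin was also tested by agar dilution, widening the range to 0.0075–128 μg/ml. Quality control strains were E. coli ATCC 25922 and 35218, E. faecalis ATCC 29212, S. aureus ATCC 29213 and P. aeruginosa ATCC 27853.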

[2] = system: Salmonella typhimurium; assay: Antimicrobial activity against Salmonella enterica serovar Typhimurium CHS14 gyrA+ with GyrA D87G mutation; procedure, shortened: as §1
[3] = system: Salmonella typhimurium; assay: Antimicrobial activity against Salmonella enterica serovar Typhimurium S21-3 with GyrA S83F, ParC S80I mutation; procedure, shortened: as §1
[4] = system: Salmonella typhimurium; assay: Antimicrobial activity against Salmonella enterica serovar Typhimurium CS3 gyrA+ with GyrA S83F, D87N, ParC S80I mutation; procedure, shortened: as §1
[5] = system: Salmonella typhimurium; assay: Antimicrobial activity against Salmonella enterica serovar Typhimurium CHS18 gyrA+ with GyrA S38F mutation; procedure, shortened: as §1
[6] = system: Salmonella typhimurium; assay: Antimicrobial activity against Salmonella enterica serovar Typhimurium CHS38 gyrA+ with GyrA D87G mutation; procedure, shortened: as §1
[7] = system: Salmonella typhimurium; assay: Antimicrobial activity against Salmonella enterica serovar Typhimurium S21; procedure, shortened: as §1
[8] = system: Salmonella typhimurium; assay: Antimicrobial activity against Salmonella enterica serovar Typhimurium CS9 gyrA+ with GyrA S83F, D87N, ParC S80I mutation; procedure, shortened: as §1
[9] = system: Salmonella typhimurium; assay: Antimicrobial activity against Salmonella enterica serovar Typhimurium CS3 with GyrA S83F, D87N, ParC S80I mutation; procedure, shortened: as §1
[10] = system: Salmonella typhimurium; assay: Antimicrobial activity against Salmonella enterica serovar Typhimurium S21-1 gyrA+; procedure, shortened: as §1
[11] = system: Salmonella typhimurium; assay: Antimicrobial activity against Salmonella enterica serovar Typhimurium CS9 tolC::Kan with GyrA S83F, D87N, ParC S80I mutation; procedure, shortened: as §1
[12] = system: Salmonella typhimurium; assay: Antimicrobial activity against Salmonella enterica serovar Typhimurium CHS38 with GyrA D87G mutation; procedure, shortened: as §1
[13] = system: Salmonella typhimurium; assay: Antimicrobial activity against Salmonella enterica serovar Typhimurium S21 acrAB::Kan
Procedure, shortened: (§2)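 MICs by automated broth microdilution panels, interpreted to CLSI broth microdilution standards. Ciprofloxacin additionally tested by agar dilution across 0.0075 to 128 μg/ml. Quality control strains: E. coli ATCC 25922 and 35218, Enterococcus faecalis ATCC 29212, S. aureus ATCC 29213, P. aeruginosa ATCC 27853. Test strains are kanamycin-marked deletion mutants of ground-beef isolate S21.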

[14] = system: Salmonella typhimurium; assay: Antimicrobial activity against Salmonella enterica serovar Typhimurium S21-3 gyrA+ with ParC S80I mutation; procedure, shortened: as §1
[15] = system: Salmonella typhimurium; assay: Antimicrobial activity against Salmonella enterica serovar Typhimurium S21-2 tolC::Kan with GyrA S83F, ParC S80I mutation; procedure, shortened: as §1
[16] = system: Salmonella typhimurium; assay: Antimicrobial activity against Salmonella enterica serovar Typhimurium S21-2 gyrA+ with ParC S80I mutation; procedure, shortened: as §1
[17] = system: Salmonella typhimurium; assay: Antimicrobial activity against Salmonella enterica serovar Typhimurium CS1 gyrA+ with GyrA S83F, D87N, ParC S80I mutation; procedure, shortened: as §1
[18] = system: Salmonella typhimurium; assay: Antimicrobial activity against Salmonella enterica serovar Typhimurium S21-3 acrAB::Kan with GyrA S83F, ParC S80I mutation; procedure, shortened: as §1
[19] = system: Salmonella typhimurium; assay: Antimicrobial activity against Salmonella enterica serovar Typhimurium S21-2 with GyrA S83F, ParC S80I mutation; procedure, shortened: as §1
[20] = system: Salmonella typhimurium; assay: Antimicrobial activity against Salmonella enterica serovar Typhimurium CS1 acrAB::Kan with GyrA S83F, D87N, ParC S80I mutation; procedure, shortened: as §1
[21] = system: Salmonella typhimurium; assay: Antimicrobial activity against Salmonella enterica serovar Typhimurium CHS18 with GyrA S38F mutation; procedure, shortened: as §1
[22] = system: Salmonella typhimurium; assay: Antimicrobial activity against Salmonella enterica serovar Typhimurium S21 tolC::Kan; procedure, shortened: as §2
[23] = system: Salmonella typhimurium; assay: Antimicrobial activity against Salmonella enterica serovar Typhimurium S21-4 with GyrA S83F, ParC S80I mutation; procedure, shortened: as §1
[24] = system: Salmonella typhimurium; assay: Antimicrobial activity against Salmonella enterica serovar Typhimurium CHS14 tolC::Kan with GyrA D87G mutant; procedure, shortened: as §1
[25] = system: Salmonella typhimurium; assay: Antimicrobial activity against Salmonella enterica serovar Typhimurium CS3 tolC::Kan with GyrA S83F, D87N, parC S80I mutation; procedure, shortened: as §1
[26] = system: Salmonella typhimurium; assay: Antimicrobial activity against Salmonella enterica serovar Typhimurium CS1 with GyrA S83F, D87N, ParC S80I mutation; procedure, shortened: as §1
[27] = system: Salmonella typhimurium; assay: Antimicrobial activity against Salmonella enterica serovar Typhimurium CHS14 acrAB::Kan with GyrA D87G mutation; procedure, shortened: as §1
[28] = system: Salmonella typhimurium; assay: Antimicrobial activity against Salmonella enterica serovar Typhimurium S21-4 gyrA+ with ParC S80I mutation; procedure, shortened: as §1
[29] = system: Salmonella typhimurium; assay: Antimicrobial activity against Salmonella enterica serovar Typhimurium GyrA S21-1 acrAB::Kan with GyrA S83F mutation; procedure, shortened: as §1
[30] = system: Salmonella typhimurium; assay: Antimicrobial activity against Salmonella enterica serovar Typhimurium CHS14 with GyrA D87G mutation; procedure, shortened: as §1
[31] = system: Salmonella typhimurium; assay: Antimicrobial activity against Salmonella enterica serovar Typhimurium CS9 with GyrA S83F, D87N, ParC S80I mutation; procedure, shortened: as §1
[32] = system: Salmonella typhimurium; assay: Antimicrobial activity against Salmonella enterica serovar Typhimurium CHS18 acrAB::Kan with GyrA S38F mutation; procedure, shortened: as §1
[33] = system: Salmonella typhimurium; assay: Antimicrobial activity against Salmonella enterica serovar Typhimurium S21 gyrA+; procedure, shortened: as §1
[34] = system: Salmonella typhimurium; assay: Antimicrobial activity against Salmonella enterica serovar Typhimurium S21-4 acrAB::Kan with GyrA S83F, ParC S80I mutation; procedure, shortened: as §1
[35] = system: Salmonella typhimurium; assay: Antimicrobial activity against Salmonella enterica serovar Typhimurium CS1 tolC::Kan with GyrA S83F, D87N, ParC S80I mutation; procedure, shortened: as §1
[36] = system: Salmonella typhimurium; assay: Antimicrobial activity against Salmonella enterica serovar Typhimurium CHS18 tolC::Kan with GyrA S38F mutation; procedure, shortened: as §1
[37] = system: Salmonella typhimurium; assay: Antimicrobial activity against Salmonella enterica serovar Typhimurium S21-1 tolC::Kan with GyrA S83F mutation; procedure, shortened: as §1
[38] = system: Salmonella typhimurium; assay: Antimicrobial activity against Salmonella enterica serovar Typhimurium S21-2 acrAB::Kan with GyrA S83F, ParC S80I mutation; procedure, shortened: as §1
[39] = system: Salmonella typhimurium; assay: Antimicrobial activity against Salmonella enterica serovar Typhimurium CS9 acrAB::Kan with GyrA S83F, D87N, ParC S80I mutation; procedure, shortened: as §1
[40] = system: Salmonella typhimurium; assay: Antimicrobial activity against Salmonella enterica serovar Typhimurium S21-1 GyrA S83F mutant; procedure, shortened: as §1
[41] = system: Salmonella typhimurium; assay: Antimicrobial activity against Salmonella enterica serovar Typhimurium S21-4 tolC::Kan with GyrA S83F, ParC S80I mutation; procedure, shortened: as §1
[42] = system: Salmonella typhimurium; assay: Antimicrobial activity against Salmonella enterica serovar Typhimurium CHS38 tolC::Kan with GyrA D87G mutation; procedure, shortened: as §1
[43] = system: Salmonella typhimurium; assay: Antimicrobial activity against Salmonella enterica serovar Typhimurium S21-3 tolC::Kan with GyrA S83F, ParC S80I mutation; procedure, shortened: as §1
[44] = system: Salmonella typhimurium; assay: Antimicrobial activity against Salmonella enterica serovar Typhimurium CS3 acrAB::Kan with GyrA S83F, D87N, ParC S80I mutation; procedure, shortened: as §1

Question: What does the source list for CO[C@@]1(NC(=O)Cc2cccs2)C(=O)N2C(C(=O)O)=C(COC(N)=O)CS[C@@H]21 [CEFOXITIN]?
Answer: MIC [1]: 0.5 µg/mL (≈ 1.17 µM); MIC [2]: 2 µg/mL (≈ 4.68 µM); MIC [3]: > 16 µg/mL; MIC [4]: 2 µg/mL (≈ 4.68 µM); MIC [5]: 2 µg/mL (≈ 4.68 µM); MIC [6]: 4 µg/mL (≈ 9.36 µM); MIC [7]: 4 µg/mL (≈ 9.36 µM); MIC [8]: 2 µg/mL (≈ 4.68 µM); MIC [9]: 1 µg/mL (≈ 2.34 µM); MIC [10]: 2 µg/mL (≈ 4.68 µM); MIC [11]: 1 µg/mL (≈ 2.34 µM); MIC [12]: 4 µg/mL (≈ 9.36 µM); MIC [13]: 1 µg/mL (≈ 2.34 µM); MIC [14]: > 16 µg/mL; MIC [15]: 2 µg/mL (≈ 4.68 µM); MIC [16]: > 16 µg/mL; MIC [17]: 2 µg/mL (≈ 4.68 µM); MIC [18]: 1 µg/mL (≈ 2.34 µM); MIC [19]: > 16 µg/mL; MIC [20]: 1 µg/mL (≈ 2.34 µM); MIC [21]: 2 µg/mL (≈ 4.68 µM); MIC [22]: 1 µg/mL (≈ 2.34 µM); MIC [23]: > 16 µg/mL; MIC [24]: 1 µg/mL (≈ 2.34 µM); MIC [25]: 1 µg/mL (≈ 2.34 µM); MIC [26]: 1 µg/mL (≈ 2.34 µM); MIC [27]: 1 µg/mL (≈ 2.34 µM); MIC [28]: > 16 µg/mL; MIC [29]: 1 µg/mL (≈ 2.34 µM); MIC [30]: 4 µg/mL (≈ 9.36 µM); MIC [31]: 1 µg/mL (≈ 2.34 µM); MIC [32]: 1 µg/mL (≈ 2.34 µM); MIC [33]: 4 µg/mL (≈ 9.36 µM); MIC [34]: 1 µg/mL (≈ 2.34 µM); MIC [35]: 1 µg/mL (≈ 2.34 µM); MIC [36]: 1 µg/mL (≈ 2.34 µM); MIC [37]: 1 µg/mL (≈ 2.34 µM); MIC [38]: 2 µg/mL (≈ 4.68 µM); MIC [39]: 1 µg/mL (≈ 2.34 µM); MIC [40]: 2 µg/mL (≈ 4.68 µM); MIC [41]: 2 µg/mL (≈ 4.68 µM); MIC [42]: 0.5 µg/mL (≈ 1.17 µM); MIC [43]: 1 µg/mL (≈ 2.34 µM); MIC [44]: 1 µg/mL (≈ 2.34 µM)
